Compounds with a hit are over-represented: about 3.8% of the library has one in this group of screens.
HSP90 refold inh = inhibitors of HSP90 luciferase refolding in rabbit reticulocyte lysate; luciferase refolding luminescence, 3 h; inhibition, % at 5.6 µM; hit rate 0.91% among 290,000; AID 1789;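 active = inhibition above the screen-wide mean plus 3 SD, computed separately per campaign, cut at about 16% in these data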;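 also: inhibitors lower the luminescence because luciferase stays unfolded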
NS3 helicase inh = inhibitors of Hepatitis C virus NS3 helicase. NS3 helicase DNA unwinding, Cy5 molecular beacon fluorescence. hit rate 0.56% among 290,000. AID 1800. inhibition, % at 10.9 µM;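 active = inhibition above the mean of all tested compounds plus 3 SD, set per campaign, cut at about 35% in these data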
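System: NS3 helicase fragment of HCV / Schedule: 1 h at 25 °C / Control set: DMSO alone as 0% and 110 µM thioflavine S as 100% / Reagent: Cy5/quencher beacon DNA duplex and ATP to start / Technique: Cy5 fluorescence / Replication: singlicate / Evaluation: % inhibition of end-to-start signal ratio versus controls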
HSF1 activator = increases HSF-1 driven luciferase reporter signal; NIH3T3-HGL HSF-1 luciferase reporter, MG132, 8 h; 100% = twice DMSO control signal; activation, % at 9 µM; hit rate 1.7% among 300,000; AID 504408;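 active = mean replicate activation of at least 50% with a set share of replicates each reaching 50%; inconclusive = only one of those two conditions met; inactive = mean below 50% and too few replicates reaching it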
Hep lipid drop = modulators of hepatic lipid droplet formation; AML12 mouse hepatocytes, oleate lipid droplets, BODIPY imaging; hit rate 0.4% among 240,000; inhibition, % at 6.5 µM;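 active = lipid droplet intensity inhibited by at least 50%, with more than 500 cells counted; inconclusive = wells with under 300 cells, treated as cytotoxic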
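Material: mouse AML12 hepatocyte cell line, fixed after treatment; Timing: compound with oleate, overnight; Technique: high-content imaging of BODIPY-stained droplets and DAPI nuclei; Probe or stimulus: oleate, 100 µM final; Dosing: compound at 6.5 µM only.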
HSF1 inh = HSF1 inhibition; NIH3T3-HGL HSE-luciferase, MG132-induced, luminescence 8 h; hits give low values; activity change, negative = inhibition, % at 7.5 µM (by protocol); hit rate 0.77% among 300,000; AID 2098;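 active = more than half of replicate wells show activity change below -50%, luminescence cut by over half; inconclusive = some wells, but at most half, below -50%; inactive = no replicate well below -50%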;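 also: luciferase reports HSF-1 transcriptional activity via heat shock element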
Of the large screens only hits and unclear results are named; the others gave an inactive call.

Nc1ccc(N2CCN(c3ccc(Cl)c(Cl)c3)CC2)cc1	none
O=C(OCC(=O)N1CCOCC1)c1ccccc1Cc1ccccc1	HSF1 activator 74
CCC(Sc1nc(C)cc(C)n1)C(=O)NC1=NN=C(c2ccc(C)cc2)CS1 (stereo not drawn)	HSF1 inh -73.9 (no result: Hep lipid drop)
O=C(N/N=C/c1ccc(Cl)cc1)C1CC12CCC2 (stereo not drawn)	none
COc1ccc(N2CC(C(=O)Nc3nnc(C4CCCCC4)s3)CC2=O)cc1 (stereo not drawn)	HSF1 inh -62
Cn1nnnc1Sc1ncnc2scc(-c3ccc(F)cc3)c12	HSF1 activator 62
CCOC(=O)c1ccc(-n2[nH]c(-c3ccccc3)cc2=O)cc1	HSF1 inh -72
COCCNC(=O)Cn1cnc2sc(C)c(S(=O)(=O)N3CCN(c4ccccc4OC)CC3)c2c1=O	none
S=C(NCc1ccccc1)NCc1ccco1	HSF1 activator 56
O=C(CSc1ccc2nnc(CCNC(=O)c3ccc(F)cc3)n2n1)NCC1CCCO1 (stereo not drawn)	none
Cc1cc(C)c(C(CC(=O)c2cccs2)C(C#N)C#N)c(C)c1 (stereo not drawn)	HSF1 activator 122.5
CC(C)CC(C(=O)Nc1cccc(O)c1)N1C(=O)c2ccccc2C1=O (stereo not drawn)	HSF1 inh -59
O=C(Sc1cccc2cccnc12)c1ccccc1Br	HSF1 activator 207
CCc1noc(C)c1C(=O)N(C)CC(=O)Nc1ccc(OC)cc1	none (no result: HSP90 refold inh, NS3 helicase inh, Hep lipid drop)
CCCOc1ccc(/C(O)=C2/C(=O)C(=O)N(CCN(C)C)C2c2ccc(O)c(OC)c2)cc1 (stereo not drawn)	HSF1 inh -77 (no result: Hep lipid drop)
O=C(CSc1nnc(SCc2ccccc2)s1)N/N=C/c1c(Cl)cccc1Cl	none
Cc1ccc(S(=O)(=O)N(C)c2ccccc2C(=O)NC2CCCC2)cc1	HSF1 inh -72.0
Cc1c(C(=O)Nc2ccccc2[N+](=O)[O-])csc1-c1ccccc1	HSF1 activator 61.2
O=C(Nc1cccc(Br)c1)c1ccc(OC2CSC2)cc1	HSF1 activator 51
COc1ccccc1Cn1c(/C=C/c2ccccc2)nc2ccccc21	none
Cc1ccc(Nc2nc(-c3ccccc3)c(CC(=O)O)s2)cc1	HSF1 activator 63
CCN(CC)CCn1nc2c3c(cccc3c1=O)-c1ccccc1-2	HSF1 activator 173
COc1ccc(C(=O)Nc2cccc(C)c2)cc1	HSF1 activator 62 (no result: Hep lipid drop)
O=C(O)/C=C/C(=O)Nc1ccc(Cl)cc1C(=O)c1ccccc1	none
O=C(CSc1ccccc1)Nc1cccc(NC(=O)c2ccco2)c1	HSF1 inh -68 (no result: Hep lipid drop)
CSc1ccccc1C(=O)Nc1cc(C)ccc1C	HSF1 activator 58
Cc1ccccc1NC(=O)CCNS(=O)(=O)c1cccc2nsnc12	none
Cc1nn(CC(=O)NCCCN2C(C)CCCC2C)c(=O)c2cc3occc3n12 (stereo not drawn)	none
O=C(Nc1ccc(Cl)cc1)/C(=C/c1ccc([N+](=O)[O-])cc1)c1nc2ccccc2s1	none (no result: HSF1 activator, HSF1 inh)
COc1ccc(N=C2S/C(=C\c3ccc(Cl)c([N+](=O)[O-])c3)C(=O)N2CCN(C)C)cc1	HSF1 activator 94.7
c1ccc(-c2nc(-c3ccccn3)nc(-c3ccccn3)n2)nc1	none (no result: HSF1 activator)
COc1ccc2c(c1)NC(c1ccc(N(C)C)cc1)c1cccn1-2 (stereo not drawn)	none
COCCCNC(=O)c1c[nH]c2ccc(S(=O)(=O)N3CCc4ccccc43)cc2c1=O	HSF1 activator 51.0
CN(C(=O)COC(=O)C1CCN(S(=O)(=O)c2c(Cl)cccc2Cl)CC1)C1CCCCC1	none (no result: HSP90 refold inh, NS3 helicase inh, Hep lipid drop)
O=C(Nc1nc(-c2ccc(Cl)cc2Cl)cs1)C1CCCO1 (stereo not drawn)	Hep lipid drop 53.7
COC(=O)c1cc(S(=O)(=O)N2CCN(Cc3ccccc3)CC2)cn1C	none
Cc1cccc2sc(NC(=O)C3CCCO3)nc12 (stereo not drawn)	HSF1 activator 63.4
Cc1cc(N)n(-c2nc3ccccc3s2)n1	HSF1 inh inconclusive
N#Cc1c(N)n(CCNC(=O)c2ccccc2)c2nc3ccccc3nc12	none
CCOc1ccc(NC(=O)C2CCCN(c3nn4c(=O)cc(C)nc4s3)C2)cc1 (stereo not drawn)	HSF1 inh -62.0
Cc1ccc(-c2nnc(SCc3ccccc3F)o2)cc1	HSF1 activator 57.6
Cc1cc(C(=O)OCC(=O)Nc2cccnc2Cl)c2ccccc2n1	none
O=S(=O)(Nc1ccc2c(c1)OCCO2)c1cccs1	HSF1 inh -63
CCCOc1ccc(C2/C(=C(/O)c3ccccc3)C(=O)C(=O)N2CCCN(C)C)cc1OC (stereo not drawn)	none (no result: HSF1 activator, Hep lipid drop, HSF1 inh)
C/C(CC(=O)Nc1ccc2ccccc2c1)=N\NC(=O)c1ccc(O)c(O)c1	HSF1 activator 55.4
Cn1c(SCC(=O)NCC2CCCO2)ncc(C(=O)Nc2ccc(Cl)cc2)c1=O (stereo not drawn)	HSF1 activator 57 (no result: HSP90 refold inh, NS3 helicase inh, Hep lipid drop)
CCOc1ccc2nc(NC(=O)CN3C(=O)NC4(CCCC4)C3=O)sc2c1	none (no result: HSP90 refold inh, NS3 helicase inh, Hep lipid drop)
O=C(O)C1Nc2c(Cl)cc(Cl)c(Cl)c2C2C=CCC12 (stereo not drawn)	NS3 helicase inh 57 (no result: Hep lipid drop)
CCCc1cc(=O)oc2c3c(cc(OCC(=O)N[C@@H](C)C(=O)O)c12)OC(C)(C)CC3	HSF1 activator 67
C/C(CC(=O)Nc1ccc(C)c(Cl)c1)=N\NC(=O)c1ccccn1	HSF1 activator 205.6
CCCNC(=O)c1ccc(N2CCC3(CC2)CC(c2cccc(Br)c2)=NO3)c(NC(=O)c2ccc(Br)cc2)c1	HSF1 inh -89 (no result: HSP90 refold inh, NS3 helicase inh, Hep lipid drop)
CSc1nc(NC(C)(C)C)nc(Oc2ccc(=O)[nH]n2)n1	HSF1 activator 52
CCc1nn(C(CC)C(=O)NCc2cccc(OC)c2OC)c(=O)c2cc3occc3n12 (stereo not drawn)	HSF1 activator 67
Cc1ccc(NC(=O)C2CCN(C(=O)c3ccco3)CC2)cc1	none
Nc1nc(-c2ccccc2)c(N=Nc2ccc(Cl)cc2)s1	Hep lipid drop 93
CCOc1ccc(CCNC(=O)C2CC(C)=CCC2C(=O)O)cc1OCC (stereo not drawn)	none
O=C(Nc1ccc(OC(F)F)c(Cl)c1)c1ccccn1	HSF1 activator 70
CCC(C)[C@H](NC(=O)NCc1cccc(OC)c1)C(=O)O (stereo partly drawn)	HSF1 inh -83 (no result: Hep lipid drop)
Cn1cc(C(=O)Nc2ccc3c(c2)CCC3)cn1	none
COc1ccc(CCNC(=O)C(=O)NCCC2CCCCN2S(=O)(=O)c2ccccc2)cc1 (stereo not drawn)	none (no result: HSP90 refold inh, NS3 helicase inh, Hep lipid drop)
CCOc1cc(C(=O)Nc2cc(C)ccn2)cc(OCC)c1OCC	none (no result: Hep lipid drop)
CC(=O)N1CCc2cc(Br)cc(S(=O)(=O)N3CCC(C(=O)O)CC3)c21	none
CCCCOC(=O)Nc1nnc(Cc2ccc(Cl)cc2)s1	none
O=S(=O)(Nc1ccc(O)cc1)c1cccc2cccnc12	none (no result: Hep lipid drop)
C=CCNC(=S)Nc1ccc2nsnc2c1	none
COc1ccc(N(CC(=O)N/N=C/c2cccnc2)S(=O)(=O)c2ccc(C)cc2)cc1OC	none
O=C(CCCCCN1C(=O)c2cccc3cccc(c23)C1=O)NCCO	none
CSc1nc(O)c(C(c2cccc([N+](=O)[O-])c2)c2c(O)nc(SC)[nH]c2=O)c(=O)[nH]1	none
COCCCNC(=O)CCn1c(=O)c2ccccc2n(CC(=O)Nc2cc(Cl)ccc2C)c1=O	HSF1 activator 83
CCc1ccc(C2CC(=O)N(c3ccc(F)cc3)C3=C2C(=O)OC3)cc1 (stereo not drawn)	none
O=S(=O)(NCc1ccc(C(F)(F)F)cc1)c1ccc(-n2cnnn2)cc1	HSF1 inh -90
O=[N+]([O-])c1ccccc1N/N=C/c1cccc(O)c1O	none
COc1ccc(C(C)N2CC34C=CC(O3)C(C(=O)O)C4C2=O)cc1 (stereo not drawn)	HSF1 inh -64.2
Cc1ccc(C)c(Sc2ccc(NC(=O)CCl)cc2)c1	HSF1 activator 75
CSCCC(NC(=O)COc1ccccc1)C(=O)N1CCCC(C)C1 (stereo not drawn)	none
